Screening results from PubChem BioAssay.
HKDC1 inhibitor = inhibitors of human hexokinase HKDC1; Q2TB90; AID 493160; inhibition, % at 20 µM; 0.16% of 340,000 active; recombinant HKDC1, G6PDH/diaphorase resazurin coupled fluorescence;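 active = inhibition above about 35% when tested at 20 µM, limit read from the data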;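 also: plate controls were DMSO wells with enzyme for no effect and DMSO wells lacking enzyme for full effect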
Target sequence (Q2TB90 whole entry, looked up): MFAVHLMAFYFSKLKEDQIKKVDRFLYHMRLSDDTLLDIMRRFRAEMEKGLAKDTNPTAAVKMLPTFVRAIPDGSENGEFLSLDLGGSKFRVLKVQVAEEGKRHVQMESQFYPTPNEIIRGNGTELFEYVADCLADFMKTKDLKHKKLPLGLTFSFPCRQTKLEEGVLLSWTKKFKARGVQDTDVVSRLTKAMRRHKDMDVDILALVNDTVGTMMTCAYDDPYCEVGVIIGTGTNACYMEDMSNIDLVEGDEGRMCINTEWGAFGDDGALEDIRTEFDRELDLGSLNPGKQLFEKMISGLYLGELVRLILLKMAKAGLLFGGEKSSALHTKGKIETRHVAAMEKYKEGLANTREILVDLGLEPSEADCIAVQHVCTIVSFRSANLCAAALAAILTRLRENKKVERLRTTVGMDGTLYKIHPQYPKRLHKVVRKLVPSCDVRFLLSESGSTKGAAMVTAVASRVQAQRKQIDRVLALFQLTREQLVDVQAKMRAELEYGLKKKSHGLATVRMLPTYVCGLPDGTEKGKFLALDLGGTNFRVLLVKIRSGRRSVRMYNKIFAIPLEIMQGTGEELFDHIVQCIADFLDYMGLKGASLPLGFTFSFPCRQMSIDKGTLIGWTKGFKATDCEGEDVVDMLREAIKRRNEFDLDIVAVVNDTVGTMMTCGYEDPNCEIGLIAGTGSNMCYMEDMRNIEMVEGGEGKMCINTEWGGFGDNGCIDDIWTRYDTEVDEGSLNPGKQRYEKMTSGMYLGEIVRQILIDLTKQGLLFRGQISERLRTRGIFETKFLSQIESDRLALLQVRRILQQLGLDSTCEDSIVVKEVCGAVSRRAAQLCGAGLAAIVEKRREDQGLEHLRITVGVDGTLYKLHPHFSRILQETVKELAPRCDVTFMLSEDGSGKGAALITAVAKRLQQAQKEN
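Incubation: 90 min at room temperature in dark / Material: recombinant HKDC1 (HK5) hexokinase enzyme, produced in-house / Quantity: enzyme 5 µg/mL final / Compound: one dose of 20 µM, 1% DMSO / Reagent: glucose and ATP substrates / Buffer or medium: Tris pH 8.0 buffer with MgCl2, Tween-20, BSA, BME / Technique: resorufin fluorescence at 613 nm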
G6PDH counter = L. mesenteroides G6PDH inhibition counter-screen. Purified L. mesenteroides G6PDH, diaphorase/resazurin coupled fluorescence, 45 min. 0.12% of 200,000 active. AID 1020. inhibition, % at 5 µM; in the data active = inhibition above about 50%
PfGluPho inh = PfG6PD (Plasmodium falciparum) enzyme inhibition. inhibition, % at 20 µM. PfGluPho enzyme, NADPH resazurin-diaphorase fluorescence. 0.78% of 350,000 active;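 active = inhibition reaching at least a set limit at 20 µM in the primary screen, cut at about 59% in these data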;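 also: 0% = DMSO wells with substrate and 100% = DMSO wells lacking glucose-6-phosphate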
Diaph act CS = activates diaphorase or chemically reduces, flagging diaphorase assay artifacts. 0.005% of 190,000 active. AID 1229. activation factor at 20 µM. Diaphorase/resazurin coupled assay, resorufin fluorescence, 16 min; stronger effect = higher value; 1 = vehicle wells, 0 = NADH-free wells;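 active = diaphorase activity raised at least twofold by the compound at 20 µM; inactive = activation factor below 2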
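Measured by – red resorufin fluorescence at 544/590 nm excitation/emission · Test system – Clostridium kluyveri diaphorase, purified enzyme · Incubation – reaction time 16 min, room temperature · Buffer or medium – 50 mM HEPES pH 7.4 with 4.542 mM MgCl2, 0.005% Tween 20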
Diaph inh CS = diaphorase inhibition or chemical oxidation counter-screen. diaphorase resazurin-to-resorufin fluorescence, NADH, 16 min; bacterial (C. kluyveri) enzyme, not human. inhibition, % at 20 µM. 0.69% of 190,000 active;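 active = primary screen inhibition at 20 µM above a set limit, cut at about 50% in these data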;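 also: plate controls were DMSO with full reaction for no effect and wells lacking NADH for full effect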
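Benchmarks: positive control wells lacking NADH, neutral wells with DMSO only. System: bacterial diaphorase enzyme (C. kluyveri). Input: 0.14 U/mL diaphorase, enzyme working solution. Detection: resorufin fluorescence, excitation 544 nm, emission 590 nm. Times: 16-min room-temperature incubation before reading.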
PfGluPho conf = PfG6PD inhibition, single-dose confirmed | recombinant PfGluPho, NADPH-diaphorase-resazurin fluorescence | inhibition, % at 20 µM | 34% of 2,400 active | shares compounds with PfGluPho inh;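 active = inhibition of at least 50% at 20 µM in any single replicate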;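 also: 0% = DMSO with substrate and 100% = DMSO lacking glucose-6-phosphate substrate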
Diaphorase 10uM = counter-screen for P. falciparum G6PD inhibitors: diaphorase inhibitors, oxidizers | diaphorase-coupled resazurin reduction, fluorescence, NADPH 10 uM | 39% of 820 active | inhibition, % at 20 µM | AID 504862 | shares compounds with PfGluPho inh;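 active = average inhibition reaching 50% or more with the compound at 20 µM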;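 also: resorufin red fluorescence formed as diaphorase reduces resazurin using NADPH; 0% = DMSO with enzyme and 100% = DMSO without enzyme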
Diaph ctr 30uM = inhibits diaphorase or oxidizes, flagging false PfG6PD hits. 29% of 820 active. Diaphorase/resazurin coupled assay, resorufin fluorescence, 30 uM NADPH. shares compounds with PfGluPho inh. inhibition, % at 20 µM. AID 504863;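 active = inhibition averaging 50% or more, tested at 20 µM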;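 also: 0% = DMSO with enzyme and 100% = DMSO wells lacking diaphorase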
The depositor's hits bear a star; nt = not tested or not shown. Compounds with a hit are over-represented: about 1.2% of the library has one in this group of screens.

SMILES	HKDC1 inhibitor	G6PDH counter	PfGluPho inh	Diaph act CS	Diaph inh CS	PfGluPho conf	others
CCOc1cccc(-c2c(C(=O)N/N=C/c3ccc(C)s3)nnn2-c2nonc2N)c1	3.9	nt	66.7*	nt	nt	39.9
Cc1c(/C=N\NC(=O)c2ccc(F)cc2)cnn1C	1.8	3.5	-5.1	1	3.6	nt
CC(C)(CO)NCc1c(OCc2ccc(Cl)cc2)ccc2ccccc12	-0.6	nt	-8.9	nt	nt	nt
COC(=O)c1ccc(/C=C/c2ccc3cccc(OC)c3n2)cc1	10.5	-13.3	74.5*	0.8	21.4	26.4
CCOC(=O)c1cc(C)[nH]c(=S)c1C#N	8.9	-5.1	74.2*	0.5	51.8*	45.7
Cc1ccsc1/C=N/NC(=O)CSCc1ccc(Cl)cc1	-2.5	-2.0	114.4*	1	4.5	65.0*	Diaphorase 10uM=78.2*;Diaph ctr 30uM=57.5*
CC1=CC(C)(C)Nc2ccc(OC(=O)CN3C(=O)CCC3=O)cc21	21.7	21.3	62.1*	0.8	23.2	51.6*	Diaphorase 10uM=39.6;Diaph ctr 30uM=2.9
CCN(C(=O)CN1CCCCCC1)c1c(N)n(Cc2ccccc2)c(=O)[nH]c1=O	2.4	nt	-3.2	nt	nt	nt
CCOCCCN(C(=O)Cn1nnc(-c2ccc(C)o2)n1)C(C(=O)NC1CCCC1)c1ccc(C)o1 (stereo unspecified)	1.5	nt	3.0	nt	nt	nt
CC(C)c1ccc(OCC(=O)Nc2c3c(nn2C(C)(C)C)CS(=O)(=O)C3)cc1	14.2	nt	2.3	nt	nt	nt
Cc1cc(OCCSc2nnc(-c3cccs3)n2C)ccc1Cl	5.3	10.2	70.4*	1.1	-12.6	21.6
CCC(C)(C)c1nnc(NC(=O)c2cccc([N+](=O)[O-])c2)s1	-2.9	13.1	116.4*	0.9	13.2	88.5*	Diaphorase 10uM=93.4*;Diaph ctr 30uM=63.7*
Nc1ccc2nc(SCc3cccc(F)c3)sc2c1	2.5	2.6	9.4	0.9	14.0	nt
COc1ccc(Cn2nnnc2C(C(C)C)N2CCN(c3ccccc3OC)CC2)cc1 (stereo unspecified)	4.3	-2.3	-9.6	0.8	17.1	nt
CCc1cc(-c2n[nH]c(C)c2-c2nc(C)cs2)c(O)cc1OC	-3.6	13.9	68.6*	0.8	24.6	41.3
CCOc1ccc(NC(=O)CSc2nnc(C3CC3)n2C)cc1S(=O)(=O)N1CCCCC1	-1.0	nt	-2.3	nt	nt	nt
CN(C)/C=C1\NC(=S)N(c2ccccc2)C1=O	-6.3	10.6	46.9	0.8	18.1	nt
NC(=S)N/N=C/c1ccc(/C=N/NC(N)=S)cc1	23.0	nt	-6.6	nt	nt	nt
Cc1nn(C)c(Sc2ccccc2N)c1[N+](=O)[O-]	-8.5	11.8	64.2*	0.8	15.1	15.0
Cc1ccc(-n2nc(C)c3c(C)c(CCC(=O)O)c(C)nc32)cc1C	1.4	nt	1.0	nt	nt	nt
O=C(Nc1ccccc1)N(O)c1ccc(Cl)cc1	0.2	9.4	86.7*	0.8	15.2	35.1
O=C1C=CC(=O)N1CCCCCCCCCCN1C(=O)C=CC1=O	2.6	nt	83.6*	nt	nt	54.9*	Diaphorase 10uM=-19.6;Diaph ctr 30uM=-24.6
COc1cc(CNc2ccc3[nH]c(=O)[nH]c3c2)ccc1OCc1ccc(F)cc1Cl	4.0	nt	14.7	nt	nt	nt
CC(C)(Oc1ccc(Br)cc1Cl)C(=O)Nc1ccon1	5.8	nt	-8.3	nt	nt	nt
O=S(=O)(c1ccc(-c2ccon2)s1)N1CCN(CCN2CCOCC2)CC1	-2.6	nt	-7.0	nt	nt	nt
SMILES	HKDC1 inhibitor	G6PDH counter	PfGluPho inh	Diaph act CS	Diaph inh CS	PfGluPho conf	others
CCOC(=O)Cc1csc(NS(=O)(=O)c2cccc([N+](=O)[O-])c2)n1	-4.3	nt	-4.7	nt	nt	nt
CC1(OC(=O)C2CCCC2)C(=O)C=C2C=C(c3ccsc3)N(Cc3ccco3)C=C2C1=O (stereo unspecified)	26.2	nt	42.4	nt	nt	nt
Cc1nn(C2CCS(=O)(=O)C2)c(C)c1CN(C)C(=O)c1cccc(Cl)c1 (stereo unspecified)	-3.1	nt	-6.1	nt	nt	nt
O=C1C=CC(=O)N1CCNc1ncc(C(F)(F)F)cc1Cl	-6.8	8.0	79.4*	0.9	13.5	66.3*	Diaphorase 10uM=-5.3;Diaph ctr 30uM=-11.4
CCN(c1ccccc1)S(=O)(=O)c1cccc(C(=O)NCCN2CCOCC2)c1	-8.0	nt	10.3	nt	nt	nt
COc1cc(NC(C)CCc2ccccc2)cc(OC)c1OC (stereo unspecified)	16.2	nt	77.3*	nt	nt	79.1*	Diaphorase 10uM=7.8;Diaph ctr 30uM=3.1
Cc1ccccc1OCC(=O)N/N=C/c1ccc(Sc2nc3ccccc3s2)o1	7.8	-7.9	122.5*	0.6	36.4	58.5*	Diaphorase 10uM=43.6;Diaph ctr 30uM=43.5
N#CCC(=O)N/N=C/c1ccc(Sc2nc3ccccc3s2)o1	2.0	4.5	67.6*	1	2.6	21.4
Nc1nc2cc(S(=O)(=O)N3CCOCC3)ccc2o1	-14.7	nt	68.8*	nt	nt	24.9
COc1ccc([N+](=O)[O-])cc1/C=N/NC(=O)CNC(=O)C(c1ccccc1)c1ccccc1	6.4	-24.8	139.3*	0.8	17.9	86.3*	Diaphorase 10uM=84.8*;Diaph ctr 30uM=80.4*
N=c1c(C(=O)NC2CCCC2)cc2c(=O)n3ccccc3nc2n1C1CCCC1	3.8	18.9	21.5	0.9	6.2	nt
Cc1ccc(/C=C/C(=O)N2CCN(S(=O)(=O)c3cccs3)CC2)o1	1.0	nt	73.3*	nt	nt	38.6
COc1cccc(C(=O)Nc2ccc(NC(=O)c3ccco3)c(Cl)c2)c1	-5.1	-0.1	69.7*	0.9	8.3	12.7
CC(CCc1ccccc1)NC(=O)CN1CCN(c2ccc(O)cc2)CC1 (stereo unspecified)	0.1	8.9	65.7*	0.6	38.0	2.7
CCOC(=O)c1sc(NC(=O)c2ccncc2)c(C#N)c1C	-14.7	-2.8	77.8*	1	2.7	45.2
N#Cc1ccc(C(=O)Nc2cccc(NC(=O)c3ccco3)c2)c(F)c1	-6.3	12.0	6.0	1	-3.2	nt
CN(Cc1ccco1)S(=O)(=O)c1nnc(NC(=O)c2ccc(F)cc2)s1	-4.7	nt	98.0*	nt	nt	83.1*	Diaphorase 10uM=72.1*;Diaph ctr 30uM=54.9*
CC(=O)Nc1cccc(NC(=O)CSc2ccc(-c3ccco3)nn2)c1	9.7	nt	15.1	nt	nt	nt
CN1CCN(S(=O)(=O)NC[C@H]2O[C@@H](n3cnc4c(N)ncnc43)[C@H](O)[C@@H]2O)CC1	-0.9	nt	7.6	nt	nt	nt
CCOc1ccc(C(=S)NC2CCCCC2)cc1OC	-5.7	1.8	62.1*	0.9	11.3	14.0
CCOc1ccc(/C(O)=C/C(=O)C(=O)Nc2ccc(S(=O)(=O)NC(C)=O)cc2)cc1	-9.1	10.9	-3.0	0.9	8.7	nt
Cc1cccc(N=[N+]([O-])c2cccc(C)n2)n1	-0.7	nt	4.6	nt	nt	nt
